The entries come from a sample that favours hits as a whole.
Redox H2O2 prof: compounds producing H2O2 with reducing agent – biochemical, NIH compound library profiling, artefact control for MLSCN library redox annotation, primary screen; DTT-dependent redox cycling H2O2, phenol red/HRP absorbance; 100% = 100 µM peroxide control, 0% = buffer; activation, % at 10 µM; 200,000 tested, 0.03% active; AID 878, 2007;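 active means activation of at least 50% relative to the plate's high and low controls in the primary single-dose screen; inactive means activation below 50%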;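 further: compound incubated with DTT at 0.8 mM final as the reducing agent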
L major viab: Leishmania major promastigote growth inhibition, primary screen | Leishmania major promastigotes, resazurin fluorescence viability | AID 1063, 2008 | 200,000 tested, 9% active | inhibition, % at 10 µM; in the data active means inhibition above about 50%;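 further: promastigotes grown with compound for 44 hours at 28 °C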
MPTP inh: mitochondrial permeability transition pore inhibitors, primary screen, biochemical, isolated mouse mitochondria, absorbance; Ca2+ swelling absorbance, 30 min; inhibition, % at 10 µM; 360,000 tested, 1.4% active;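 active means inhibition of 50% or more, scaled per plate between neutral and stimulator controls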;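 further: 0% = DMSO wells given calcium and 100% = 1 mM EGTA wells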
Hep lipid drop: inhibitors of hepatocyte lipid droplet formation, primary screen, imaging, high-throughput imaging, BODIPY stain. AID 1656, 2009. AML12 mouse hepatocytes, oleate lipid droplets. inhibition, % at 6.5 µM. 240,000 tested, 0.4% active;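 active means lipid droplet intensity inhibited by at least 50%, with more than 500 cells counted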
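Test system: AML12 mouse liver cells; schedule: overnight exposure; technique: high-content imaging of BODIPY-stained droplets and DAPI nuclei; read-out: % inhibition of corrected integrated BODIPY droplet signal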
T cruzi inh: inhibitors of intracellular T. cruzi growth, primary screen, luminescence, NIH3T3 host cells; T. cruzi beta-gal in NIH3T3, 90 h; inhibition, % (test concentration not listed); 300,000 tested, 1.4% active; AID 1885, 2009;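 active means mean inhibition across valid replicates above about 55%, limit read from the data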;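 further: signal also drops with host cell toxicity which is not excluded here; 0% = plate median of DMSO wells and 100% = zero luminescence signal; higher percent means less beta-gal luminescence so fewer parasites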
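compound dosing = single 50 nL compound addition per well in DMSO | material = NIH/3T3 host cells with β-galactosidase reporter T. cruzi | input = 5,000 host fibroblasts per well | timing = ≥90 h infection period, 3 h prior cell attachment | read-out basis = percent inhibition of parasite-derived β-gal signal | detection = GalScreen β-gal luminescence, detergent lysis, 60 min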
* marks the source's active call; other numbers are inactive results; ? = inconclusive; . = no result given.

SMILES | Redox H2O2 prof | L major viab | MPTP inh | Hep lipid drop | T cruzi inh
Cc1nn(Cc2ccc(Cl)cc2Cl)c(C)c1NC(=O)NC12CC3CC(CC(C3)C1)C2 | 1 | 100* | -1 | 0 | 36
Cc1ccc(C)c(C(=O)Cn2ncc(Cl)c(Cl)c2=O)c1 | -1 | 95* | -1 | -8 | -25
O=C(/C=C/c1ccc(S(=O)(=O)NCc2ccco2)cc1)NCc1cccc(Cl)c1 | 0 | 94* | 4 | 13 | -4
NC(=O)c1nc(C2CCCCC2)nc2c1[nH]c(=O)n2-c1ccc(F)cc1 | -1 | 54* | 2 | . | 8
CC(C)(CNC(=O)CCNC(=O)c1ccc(Br)cc1)N1CCOCC1 | . | . | -1 | . | -8
O=S1(=O)N[C@@H](Cc2ccccc2)COc2cc(N3CCC[C@@H]3CO)ccc21 | . | . | 0 | . | .
CCC(Oc1ccccc1)C(=O)Nc1ccc(-c2nnc(-c3ccco3)o2)cc1 (configuration not stated) | 1 | 94* | 5 | 29 | 31
Cc1ccc2nc(N(CCCN(C)C)C(=O)c3ccc(S(=O)(=O)N4CCc5ccccc5C4)cc3)sc2c1 | . | . | 2 | 2 | 28
CCCS(=O)(=O)N1CCN(Cc2ccc(OCc3ccccc3)c(OC)c2)CC1 | 3 | 91* | 1 | . | -7
COc1cc(/C=N/NC(=O)c2cccc(C(=O)N/N=C/c3ccc(O)c(OC)c3)n2)ccc1O | . | . | -1 | -4 | -2
Cn1nnnc1SCC(=O)Nc1ccc(Oc2ccccc2)cc1 | 2 | 93* | 2 | 15 | 8
Cc1cc(C)c(C(=O)/C=C/c2cccc3ccccc23)c(=O)[nH]1 | 0 | 100* | -18 | 11 | 21
CCC(c1nnnn1C1CCCC1)N1CCN(Cc2ccccc2)CC1 (configuration not stated) | 0 | 81* | 1 | 12 | 6
CCN(Cc1ccccc1)C(=O)C1CCN(Cc2ccc(SC)cc2)CC1 | 0 | 88* | 2 | -7 | 12
CC(C)CN1CCCC(N2CCN(c3cccc(Cl)c3)CC2)C1 (configuration not stated) | . | . | 0 | -3 | 65*
O=C(O)c1ccc(CSC2CCCCC2)cc1 | . | . | 0 | -1 | -8
CS(=O)(=O)N1CCN(CC2CC3C=CC2C3)CC1 (configuration not stated) | 0 | 93* | -1 | -9 | ?
O=C(CNC(=O)c1cccc(Cl)c1)N/N=C/C=C/c1ccccc1 | 0 | -5 | 0 | -14 | 2
Cc1cc(Nc2ccc(C)c(C)c2)c2ccccc2n1 | . | . | 4 | -7 | 43
Cc1ccccc1CC1(CO)CCCN(Cc2ccc(C#CC(C)(C)O)cc2)C1 (configuration not stated) | 1 | 85* | 1 | -1 | 36
CCn1c(SC)nnc1-c1sc2cc(Cl)ccc2c1Cl | 0 | 87* | 4 | -5 | 24
COc1ccc(C)cc1NC(=O)CN(C)S(=O)(=O)c1ccc2c(c1)CC(C)N2C(C)=O (configuration not stated) | . | . | -1 | -5 | -4
CC(=O)Oc1ccc(Cn2cnc3cc4ccccc4cc32)cc1 | 1 | 58* | 7 | -12 | -7
Cc1ccc(OCc2nnc(SCC(=O)O)n2-c2ccccc2)cc1 | . | . | 1 | . | -2
COCCN(CCOC)C(=O)c1ccc(NS(=O)(=O)c2ccc3[nH]c(=O)[nH]c3c2)cc1 | . | . | 0 | 16 | -16
SMILES | Redox H2O2 prof | L major viab | MPTP inh | Hep lipid drop | T cruzi inh
COc1ccc(C(C)=O)cc1CSc1nc2ccccc2c(=O)n1-c1ccccc1C | 0 | 78* | 1 | 0 | -3
COCCCNCCCCOc1c(Cl)cc(C)cc1Br | 1 | 100* | 0 | . | 35
COc1ccc(/C=N/n2cc(-c3ccc(OC)cc3)nc2N)cc1 | 0 | 93* | -2 | -1 | 29
COc1cc(C(c2c(C)[nH][nH]c2=O)c2c(C)[nH][nH]c2=O)cc([N+](=O)[O-])c1O | -1 | 0 | 0 | -10 | -8
CSc1ccccc1NC(=O)CSc1nnnn1-c1ccccc1SC | 1 | 67* | 3 | -10 | 6
O=C(c1cc(COc2c(F)cccc2F)on1)N1CCC(c2ccccc2Cl)C1 (configuration not stated) | 1 | 19 | 5 | 2 | 15
Cc1c(C)n(CCCN(C)C)c2ncnc(Nc3ccccc3)c12 | . | . | 0 | 4 | ?
COc1cc(CN2CCNC(=O)C2CC(=O)N2CCCN(C(C)=O)CC2)cc(OC)c1 (configuration not stated) | . | . | 1 | 0 | 0
CCOc1ccc(NC(=O)c2ccc(Cl)c(NC(=O)c3ccco3)c2)cc1 | . | . | 1 | 6 | 7
O=C(Cc1c[nH]c2ccccc12)N1CCN(S(=O)(=O)c2ccc(Cl)cc2)CC1 | . | . | -2 | . | .
Cc1cccnc1Nc1nc(-c2ccccc2)cs1 | . | . | 0 | -14 | 26
C=CCn1c(-c2sc3nc(C)cc(C)c3c2N)n[nH]c1=S | . | . | 1 | 9 | 3
CC(C)=CCN1CCN(CCCn2cccn2)CC1CCO (configuration not stated) | -1 | -7 | 2 | -20 | -12
CC(Oc1ccccc1)C(=O)NC1CCN(Cc2ccccc2)CC1 (configuration not stated) | 2 | 91* | 1 | 14 | 39
COCc1cc(=O)[nH]c2c1c(-c1ccccc1)nn2C | . | . | 3 | -8 | -12
O=C(O)CCC(=O)Nc1ccc(-c2nc3ccc(C(=O)c4ccccc4)cc3[nH]2)cc1 | . | . | 1 | -5 | -9
O=C(OCC(=O)N1CCCc2ccccc21)c1cc(Br)ccc1O | . | . | 0 | . | -14
O=C(CNc1cccc2ccccc12)N/N=C/c1ccc([N+](=O)[O-])o1 | 1 | 99* | 4 | -23 | 83*

Assay outcomes: PubChem BioAssay, several laboratories
